Laboratory results published in ChEMBL document CHEMBL3526116, “Toxicological evaluation of acyl glucuronides of nonsteroidal anti-inflammatory drugs using human embryonic kidney 293 cells stably expressing human UDP-glucuronosyltransferase and human hepatocytes” (Drug Metab Dispos, 2011).
One block for each molecule: values may come before it.

How the values were obtained:
[1] = Drug level in cell culture medium treated with ketoprofen at 1 mM measured at 6 hrs by LC-MS/MS analysis in absence of acyl glucuronidation inhibitor (-)-borneol; format: physicochemical; details: 1000 µM
[2] = target: T1, UDP-glucuronosyltransferase 1A3 (Homo sapiens, UniProt P35503); assay: Activity of human UGT1A3 expressed in HEK293 cells assessed as enzyme-mediated compound formation in cell culture medium treated with ketoprofen at 1 mM measured at 6 to 24 hrs by LC-MS/MS analysis; format: ADME, cell-based; details: hek293, 1000 µM
T1 sequence (P35503 whole entry): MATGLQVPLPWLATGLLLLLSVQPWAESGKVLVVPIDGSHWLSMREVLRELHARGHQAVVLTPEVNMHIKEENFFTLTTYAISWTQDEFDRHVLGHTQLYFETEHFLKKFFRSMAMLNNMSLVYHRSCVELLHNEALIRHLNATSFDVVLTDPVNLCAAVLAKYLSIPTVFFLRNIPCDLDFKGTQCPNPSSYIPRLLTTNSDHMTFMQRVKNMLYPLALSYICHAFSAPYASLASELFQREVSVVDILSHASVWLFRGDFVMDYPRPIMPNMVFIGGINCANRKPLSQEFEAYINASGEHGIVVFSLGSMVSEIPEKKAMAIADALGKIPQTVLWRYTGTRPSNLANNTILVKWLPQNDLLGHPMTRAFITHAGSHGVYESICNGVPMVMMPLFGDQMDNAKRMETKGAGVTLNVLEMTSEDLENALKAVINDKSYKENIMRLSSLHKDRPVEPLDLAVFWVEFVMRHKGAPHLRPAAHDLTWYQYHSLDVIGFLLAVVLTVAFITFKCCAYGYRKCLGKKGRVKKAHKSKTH
Outline: (§1)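 HEK293 stably expressing human UGT1A3 (G418-selected), 2 x 10^5 cells/well in 1 mL DMEM with 0.5% FBS, exposed immediately to drug for 6, 12 or 24 h; DMSO ≤0.1% final. Cells and medium separated by centrifugation, cell fraction resuspended in PBS; aliquots mixed 1:1 with methanol/acetic acid (100:1), spun, supernatant analysed by LC-MS/MS. Triplicate determinations, mean ± SD.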

[3] = target: T1, UDP-glucuronosyltransferase 1A3; assay: Activity of human UGT1A3 expressed in HEK293 cells assessed as enzyme-mediated compound formation in cell culture medium treated with ketoprofen at 1 mM by LC-MS/MS analysis; format: ADME, cell-based; details: hek293, 1000 µM, TDE = time-dependent effect; outline: as §1
[4] = Drug level in cell culture medium treated with ketoprofen at 1 mM measured at 6 hrs by LC-MS/MS analysis in presence of acyl glucuronidation inhibitor (-)-borneol; format: physicochemical; details: 1000 µM
Hepatocyte [5] = assay: Drug level in human hepatocytes assessed per 2 x 10^5 cells treated with ketoprofen at 1 mM measured at 6 hrs by LC-MS/MS analysis in presence of acyl glucuronidation inhibitor (-)-borneol; format: ADME, cell-based; details: 1000 µM
[6] = target: T1, UDP-glucuronosyltransferase 1A3; assay: Activity of human UGT1A3 expressed in HEK293 cells assessed as enzyme-mediated compound formation per 2 x 10^5 cells treated with ketoprofen at 1 mM measured at 24 hrs by LC-MS/MS analysis; format: ADME, cell-based; details: hek293, 24 h, 1000 µM; outline: as §1
Hepatocyte [7] = assay: Drug level in human hepatocytes assessed per 2 x 10^5 cells treated with ketoprofen at 1 mM measured at 6 hrs by LC-MS/MS analysis in absence of acyl glucuronidation inhibitor (-)-borneol; format: ADME, cell-based; details: 1000 µM
Nucleic Acid [8] = assay: Ratio of drug level in human hepatocytes to HEK293 cells expressing UGT1A3 treated with ketoprofen at 1 mM; format: ADME, cell-based, Hepatocyte; details: 1000 µM
Outline: (§2)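 Acyl glucuronide in cell fraction (pmol/2 x 10^5 cells) by LC-MS/MS after 6 h exposure in human hepatocytes without (-)-borneol, set against HEK/UGT1A3 cells (2 x 10^5 cells/well, DMEM with 0.5% FBS) exposed to the same drug level; cells pelleted at 3000 x g, resuspended in PBS, extracted with methanol/acetic acid.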

[9] = target: T1, UDP-glucuronosyltransferase 1A3; assay: Activity of human UGT1A3 expressed in HEK293 cells assessed as enzyme-mediated compound formation per 2 x 10^5 cells treated with naproxen at 1 mM measured at 24 hrs by LC-MS/MS analysis; format: ADME, cell-based; details: hek293, 24 h, 1000 µM; outline: as §1
[10] = Drug level in cell culture medium treated with naproxen at 1 mM measured at 6 hrs by LC-MS/MS analysis in absence of acyl glucuronidation inhibitor (-)-borneol; format: physicochemical; details: 1000 µM
[11] = target: T1, UDP-glucuronosyltransferase 1A3; assay: Activity of human UGT1A3 expressed in HEK293 cells assessed as enzyme-mediated compound formation in cell culture medium treated with naproxen at 1 mM by LC-MS/MS analysis; format: ADME, cell-based; details: hek293, 1000 µM, TDE = time-dependent effect; outline: as §1
Hepatocyte [12] = assay: Drug level in human hepatocytes assessed per 2 x 10^5 cells treated with naproxen at 1 mM measured at 6 hrs by LC-MS/MS analysis in presence of acyl glucuronidation inhibitor (-)-borneol; format: ADME, cell-based; details: 1000 µM
Hepatocyte [13] = assay: Drug level in human hepatocytes assessed per 2 x 10^5 cells treated with naproxen at 1 mM measured at 6 hrs by LC-MS/MS analysis in absence of acyl glucuronidation inhibitor (-)-borneol; format: ADME, cell-based; details: 1000 µM
Nucleic Acid [14] = assay: Ratio of drug level in human hepatocytes to HEK293 cells expressing UGT1A3 treated with naproxen at 1 mM; format: ADME, cell-based, Hepatocyte; details: 1000 µM; outline: as §2
[15] = target: T1, UDP-glucuronosyltransferase 1A3; assay: Activity of human UGT1A3 expressed in HEK293 cells assessed as enzyme-mediated compound formation in cell culture medium treated with naproxen at 1 mM measured at 6 to 24 hrs by LC-MS/MS analysis; format: ADME, cell-based; details: hek293, 1000 µM; outline: as §1
[16] = Drug level in cell culture medium treated with naproxen at 1 mM measured at 6 hrs by LC-MS/MS analysis in presence of acyl glucuronidation inhibitor (-)-borneol; format: physicochemical; details: 1000 µM
[17] = target: T1, UDP-glucuronosyltransferase 1A3; assay: Activity of human UGT1A3 expressed in HEK293 cells assessed as enzyme-mediated compound formation per 2 x 10^5 cells treated with diclofenac at 0.1 mM measured at 24 hrs by LC-MS/MS analysis; format: ADME, cell-based; details: hek293, 24 h, 100 µM; outline: as §1
[18] = target: T1, UDP-glucuronosyltransferase 1A3; assay: Activity of human UGT1A3 expressed in HEK293 cells assessed as enzyme-mediated compound formation in cell culture medium treated with diclofenac at 0.1 mM measured at 6 to 24 hrs by LC-MS/MS analysis; format: ADME, cell-based; details: hek293, 100 µM; outline: as §1
[19] = Drug level in cell culture medium treated with diclofenac at 0.1 mM measured at 6 hrs by LC-MS/MS analysis in absence of acyl glucuronidation inhibitor (-)-borneol; format: physicochemical; details: 100 µM
[20] = target: T1, UDP-glucuronosyltransferase 1A3; assay: Activity of human UGT1A3 expressed in HEK293 cells assessed as enzyme-mediated compound formation in cell culture medium treated with diclofenac at 0.1 mM by LC-MS/MS analysis; format: ADME, cell-based; details: hek293, 100 µM, TDE = time-dependent effect; outline: as §1
Hepatocyte [21] = assay: Drug level in human hepatocytes assessed per 2 x 10^5 cells treated with diclofenac at 0.1 mM measured at 6 hrs by LC-MS/MS analysis in presence of acyl glucuronidation inhibitor (-)-borneol; format: ADME, cell-based; details: 100 µM
[22] = Drug level in cell culture medium treated with diclofenac at 0.1 mM measured at 6 hrs by LC-MS/MS analysis in presence of acyl glucuronidation inhibitor (-)-borneol; format: physicochemical; details: 100 µM
Hepatocyte [23] = assay: Drug level in human hepatocytes assessed per 2 x 10^5 cells treated with diclofenac at 0.1 mM measured at 6 hrs by LC-MS/MS analysis in absence of acyl glucuronidation inhibitor (-)-borneol; format: ADME, cell-based; details: 100 µM

Drug metabolism [1]: 436.8 pmol/mL
Drug metabolism [2]: 6.3 pmol/mL
Drug metabolism [3]: tde
Drug metabolism [4]: 54.9 pmol/mL
Drug metabolism (Hepatocyte [5]): 1.7 pmol
Drug metabolism [6]: 0.2 pmol
Drug metabolism (Hepatocyte [7]): 6.8 pmol
Ratio (Nucleic Acid [8]): 6
SMILES: CC(C(=O)O[C@@H]1O[C@H](C(=O)O)[C@@H](O)[C@H](O)[C@H]1O)c1cccc(C(=O)c2ccccc2)c1 (stereo partly drawn)

Drug metabolism [9]: 4.5 pmol
Drug metabolism [10]: 1323.9 pmol/mL
Drug metabolism [11]: tde
Drug metabolism (Hepatocyte [12]): 10.3 pmol
Drug metabolism (Hepatocyte [13]): 33.6 pmol
Ratio (Nucleic Acid [14]): 6
Drug metabolism [15]: 137 pmol/mL
Drug metabolism [16]: 393.7 pmol/mL
SMILES: COc1ccc2cc([C@H](C)C(=O)O[C@@H]3O[C@H](C(=O)O)[C@@H](O)[C@H](O)[C@H]3O)ccc2c1

Drug metabolism [17]: 3.8 pmol
Drug metabolism [18]: 104 pmol/mL
Drug metabolism [19]: 2816.1 pmol/mL
Drug metabolism [20]: tde
Drug metabolism (Hepatocyte [21]): 15.1 pmol
Drug metabolism [22]: 610.5 pmol/mL
Drug metabolism (Hepatocyte [23]): 59.6 pmol
SMILES: O=C(Cc1ccccc1Nc1c(Cl)cccc1Cl)O[C@@H]1O[C@H](C(=O)O)[C@@H](O)[C@H](O)[C@H]1O
